Our source for the IC50 values is ChEMBL document CHEMBL1137706, “Design, synthesis, and anti-tumor evaluation of novel symmetrical bis-benzimidazoles” (Eur J Med Chem, 2009).

Format in all cases: functional, cell-based
One assay concerns SK-OV-3. The assay can be described thus: Antitumor activity against human SKOV3 cells after 72 hrs by MTT assay. Particulars: SK-OV-3, 72 h. Put shortly:
(§1)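 Cells grown in RPMI1640 with 10% fetal bovine serum, seeded at 4.0 × 10^4 cells/well and left 4 h at 37 °C, 5% CO2 to adhere. Compound then added and incubation continued 72 h at 37 °C, 5% CO2. Viability read by standard MTT assay.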
A general note: Formazan colour is commonly taken as a measure of viable cells.

For a further assay, the system named is HeLa. The assay can be described thus: Antitumor activity against human HeLa cells after 72 hrs by MTT assay. Put shortly:
as §1

The next assay concerns BGC-823. Description: Antitumor activity against human BGC823 cells after 72 hrs by MTT assay. Particulars: BGC-823, 72 h. Put shortly:
as §1

SMILES strings stand for the structures.

`CCOc1ccnc(CSc2nc3ccc(-c4ccc5nc(SCc6nccc(OCC)c6C)[nH]c5c4)cc3[nH]2)c1C`: the IC50 with SK-OV-3, in the assay with HeLa and in the assay with BGC-823 was greater than 50 µM throughout.

Take `COc1ccnc(CSc2nc3ccc(-c4ccc5nc(SCc6nccc(OC)c6OC)[nH]c5c4)cc3[nH]2)c1OC`: the IC50 in the assay on SK-OV-3, with HeLa and with BGC-823 was greater than 50 µM throughout.

`Clc1ccc(CSc2nc3ccc(-c4ccc5nc(SCc6ccc(Cl)nc6)[nH]c5c4)cc3[nH]2)cn1`: the IC50 in the assay with SK-OV-3, in the assay on HeLa and in the assay with BGC-823 was greater than 50 µM each time.

Regarding `c1ccc(CSc2nc3ccc(-c4ccc5nc(SCc6ccccn6)[nH]c5c4)cc3[nH]2)nc1`, the IC50 (as a rule, the concentration that gives 50% inhibition) was 38.6 µM in the assay with SK-OV-3, 7.1 µM in the assay on HeLa and 16.4 µM in the assay with BGC-823.

Consider `c1cncc(CSc2nc3ccc(-c4ccc5nc(SCc6cccnc6)[nH]c5c4)cc3[nH]2)c1`, for which the results for the IC50 in the assay with SK-OV-3, in the assay on HeLa and in the assay on BGC-823 were 8.73 µM, greater than 50 µM and greater than 50 µM, respectively.

On to `c1cc(CSc2nc3ccc(-c4ccc5nc(SCc6ccncc6)[nH]c5c4)cc3[nH]2)ccn1`, for which the IC50 in the assay on SK-OV-3 came out at 2.81 µM; in the assay on HeLa, 32.4 µM; in the assay with BGC-823 it was 11 µM.

For the compound `COc1c(Cl)ccnc1CSc1nc2ccc(-c3ccc4nc(SCc5nccc(Cl)c5OC)[nH]c4c3)cc2[nH]1`, the IC50 in the assay on SK-OV-3 is greater than 50 µM; in the assay on HeLa, 45.4 µM; in the assay with BGC-823, greater than 50 µM.

`COc1ccnc(CSc2nc3ccc(-c4ccc5nc(SCc6nccc(OC)c6C)[nH]c5c4)cc3[nH]2)c1C`: the half-maximal inhibitory concentration (IC50) in the assay with SK-OV-3, with HeLa and in the assay with BGC-823 was greater than 50 µM each time.

With `Cc1c(OCC(F)(F)F)ccnc1CSc1nc2ccc(-c3ccc4nc(SCc5nccc(OCC(F)(F)F)c5C)[nH]c4c3)cc2[nH]1`, the IC50 in the assay on SK-OV-3 was 23 µM; in the assay on HeLa it was 18.3 µM; in the assay on BGC-823 it was greater than 50 µM.

In the case of `COc1c(C)cnc(CSc2nc3ccc(-c4ccc5nc(SCc6ncc(C)c(OC)c6C)[nH]c5c4)cc3[nH]2)c1C`, the 50% inhibitory concentration (IC50) in the assay on SK-OV-3 was 2.95 µM; in the assay with HeLa, greater than 50 µM; with BGC-823 it was greater than 50 µM.

For `CC(=O)O[C@H]1C(=O)[C@@]2(C)[C@H]([C@H](OC(=O)c3ccccc3)[C@]3(O)C[C@H](OC(=O)[C@H](O)[C@@H](NC(=O)c4ccccc4)c4ccccc4)C(C)=C1C3(C)C)[C@]1(OC(C)=O)CO[C@@H]1C[C@@H]2O` [PACLITAXEL], in the assay with SK-OV-3, the IC50 is 0.00134 µM.
